The target in series [1] is T1, Solute carrier organic anion transporter family member 1B1 (Homo sapiens, UniProt Q9Y6L6).
T1 sequence (Q9Y6L6 whole entry): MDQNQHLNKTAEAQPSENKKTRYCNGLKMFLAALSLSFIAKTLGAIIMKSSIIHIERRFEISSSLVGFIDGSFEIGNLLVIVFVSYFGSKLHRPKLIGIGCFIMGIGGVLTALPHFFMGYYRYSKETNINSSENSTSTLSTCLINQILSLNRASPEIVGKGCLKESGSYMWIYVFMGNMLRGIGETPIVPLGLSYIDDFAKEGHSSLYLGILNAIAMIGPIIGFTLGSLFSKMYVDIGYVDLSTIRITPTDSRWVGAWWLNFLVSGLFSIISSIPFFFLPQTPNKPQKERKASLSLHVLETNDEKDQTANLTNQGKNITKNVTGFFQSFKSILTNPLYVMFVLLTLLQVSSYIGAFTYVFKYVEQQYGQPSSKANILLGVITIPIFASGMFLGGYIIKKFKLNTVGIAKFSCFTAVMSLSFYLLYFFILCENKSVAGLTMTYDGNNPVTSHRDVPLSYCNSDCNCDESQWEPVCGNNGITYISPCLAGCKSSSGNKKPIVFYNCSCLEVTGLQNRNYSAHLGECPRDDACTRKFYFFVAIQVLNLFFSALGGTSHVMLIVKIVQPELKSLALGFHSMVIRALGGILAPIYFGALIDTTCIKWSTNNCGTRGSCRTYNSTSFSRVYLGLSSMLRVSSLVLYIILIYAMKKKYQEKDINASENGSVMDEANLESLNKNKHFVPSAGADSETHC
The series can be described thus: Inhibition of OATP1B1 (unknown origin) upto 100 uM.

Series [2] is described as follows: Aqueous solubility of compound in HCl salt : water. It is filed as physicochemical.
Series [3] deals with T2, Amine oxidase [flavin-containing] A (Homo sapiens, UniProt P21397).
T2 sequence (P21397 whole entry): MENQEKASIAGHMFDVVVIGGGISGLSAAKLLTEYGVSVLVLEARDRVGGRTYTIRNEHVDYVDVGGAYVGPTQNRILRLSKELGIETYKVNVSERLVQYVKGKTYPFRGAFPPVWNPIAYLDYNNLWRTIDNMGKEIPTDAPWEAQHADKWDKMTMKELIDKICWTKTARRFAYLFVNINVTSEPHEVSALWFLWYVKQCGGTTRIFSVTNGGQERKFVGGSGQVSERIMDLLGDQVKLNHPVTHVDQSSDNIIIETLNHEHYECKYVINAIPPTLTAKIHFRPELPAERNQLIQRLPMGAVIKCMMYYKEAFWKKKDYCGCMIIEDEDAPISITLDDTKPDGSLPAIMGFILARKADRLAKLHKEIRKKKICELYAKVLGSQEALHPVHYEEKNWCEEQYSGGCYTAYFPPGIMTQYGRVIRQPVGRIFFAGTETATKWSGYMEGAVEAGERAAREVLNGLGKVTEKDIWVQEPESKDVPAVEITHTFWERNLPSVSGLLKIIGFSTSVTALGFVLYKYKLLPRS
The series can be described thus: Inhibition of MAO-A (unknown origin).

The nature of series [4]: Cmax in rat at 3 mg/kg, po. Further details: dose 3 mg/kg, route oral; call rule not given here. It is filed as ADME, organism-based. The settings on record: in vivo.
Series [5] in a line: Total blood clearance in rat blood at 0.5 mg/kg, iv. It is filed as ADME, organism-based.
The nature of series [6]: Half life in rat at 0.5 mg/kg, iv. Particulars: in vivo. It is filed as ADME, organism-based.
Series [7] is described as follows: Aqueous solubility of the compound in FeSSIF. Type of series: physicochemical.
Series [8] in a line: Toxicity in rat assessed as sedation by measuring spontaneous locomotor activity at 60 mg/kg, po. Type of series: organism-based. Particulars: in vivo. Summed up:
(§1)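 Male rats, spontaneous locomotor activity test; oral doses 60, 100 or 300 mg/kg given 30 min before the session; plasma sampled 60 min postdose at 60 mg/kg.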

Series [9] has as its target T3, Solute carrier organic anion transporter family member 1B3 (Homo sapiens, UniProt Q9NPD5).
T3 sequence (Q9NPD5 whole entry): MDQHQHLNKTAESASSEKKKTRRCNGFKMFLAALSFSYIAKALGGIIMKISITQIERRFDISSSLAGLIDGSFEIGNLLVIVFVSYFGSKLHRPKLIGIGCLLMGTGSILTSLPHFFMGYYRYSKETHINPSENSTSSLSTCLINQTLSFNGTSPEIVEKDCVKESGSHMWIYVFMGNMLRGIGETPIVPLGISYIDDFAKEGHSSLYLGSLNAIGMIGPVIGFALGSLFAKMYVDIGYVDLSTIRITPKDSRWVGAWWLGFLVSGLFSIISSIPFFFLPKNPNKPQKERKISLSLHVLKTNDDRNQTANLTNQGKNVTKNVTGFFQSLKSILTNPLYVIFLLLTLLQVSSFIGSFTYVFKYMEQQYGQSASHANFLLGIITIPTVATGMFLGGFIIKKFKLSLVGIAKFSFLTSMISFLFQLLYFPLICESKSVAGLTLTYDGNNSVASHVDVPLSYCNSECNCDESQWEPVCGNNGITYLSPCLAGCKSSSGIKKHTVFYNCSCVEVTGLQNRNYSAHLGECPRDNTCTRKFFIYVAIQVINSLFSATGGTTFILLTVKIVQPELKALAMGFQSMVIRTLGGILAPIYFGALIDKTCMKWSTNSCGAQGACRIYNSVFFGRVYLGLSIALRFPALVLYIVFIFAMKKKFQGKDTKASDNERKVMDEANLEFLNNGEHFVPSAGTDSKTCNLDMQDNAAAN
The series can be described thus: Inhibition of OATP1B3 (unknown origin).

Series [10] in a line: Plasma concentration in rat after measuring the spontaneous locomotor activity at 60 mg/kg, po measured after 60 mins post dose. It is filed as ADME, organism-based. Summed up: as §1
Series [11] in a line: Free plasma concentration in rat model of chronic constriction injury-induced neuropathic pain at 0.5 mg/kg, po BID administered 22 days post surgery and measured on day 8 at 0.5 hrs post-dose. Particulars: in vivo. It is filed as ADME, organism-based. Summed up:
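Chronic constriction injury neuropathic pain model in rat; oral dosing at 0.5 or 5 mg/kg BID starting day 22; mechanical allodynia read after 6 and 8 days of dosing; gabapentin 30 mg/kg po BID as positive control. Free plasma levels sampled on day 8, 0.5 h postdose.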

Series [12] can be described thus: Apparent permeability in dog MDCK cells at pH 7.4. Type of series: ADME, cell-based, Canis lupus familiaris. The essentials: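 MDCK cell monolayer permeability measured at pH 7.4, reported as apparent permeability in nm/s.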

From ChEMBL document CHEMBL4622996, “Discovery of Vixotrigine: A Novel Use-Dependent Sodium Channel Blocker for the Treatment of Trigeminal Neuralgia” (ACS Med Chem Lett, 2020) come the findings set out here.

On to `Cl.NC(=O)[C@@H]1CC[C@H](c2ccc(OCc3ccccc3F)cc2)N1` [RAXATRIGINE HYDROCHLORIDE], for which the “inhibition (INH)” value in series [1] and in series [9] was “Not Active” in each case. Moreover, the figures for the solubility in series [2] and in series [7] were 16.3 mg/mL and 6.9 mg/mL, respectively. Besides, in series [3], the Ki is more than 10 µM. For the same molecule, the highest concentration (Cmax) in series [4] was determined as 226 ng/mL. Also, the clearance in series [5] stood at 39 mL/min/kg. This molecule gave a half-life in [6] of 48 min. Moreover, the Activity entry in series [8] is reported as “Non-Toxic”. Also, the concentration at 1 h in series [10] was 13100 ng/mL. Besides, the “Cp(f)” value in [11] came out at 1.9 ng/mL. Also, in series [12], the apparent permeability coefficient (Papp) is 38.6 ×10⁻⁶ cm/s.

For orientation: solubility means the dissolved amount per volume that the medium holds. For orientation: Ki means the dissociation constant of the complex between target and ligand, obtained from inhibition or displacement. Low readings indicate a stronger hold on the target, high ones a looser hold on the target. By Cmax is commonly meant the peak of the concentration-time curve. A word on the clearance: it is the rate of elimination divided by the concentration. A low value points to a low capacity for elimination. Broadly, the half-life is how long it takes for the measured level to halve. What is called Papp is the rate of passage across a membrane or cell layer, normalised by area and donor concentration.
